Results taken from ChEMBL document CHEMBL1926651, “Design, synthesis, antiviral and cytostatic evaluation of novel isoxazolidine nucleotide analogues with a 1,2,3-triazole linker” (Eur J Med Chem, 2012).
Active and inactive are the calls of the source. No cut-off for these calls is given here.

Experiments:
Human alphaherpesvirus 1 [1] = assay: Antiviral activity against thymidine kinase-deficient acv-resistant Herpes simplex virus 1 KOS infected in human HEL cells assessed as inhibition of viral plaque formation at 250 uM; format: functional, organism-based
Human alphaherpesvirus 3 [2] = assay: Antiviral activity against thymidine kinase-positive Varicella Zoster virus Oka infected in human HEL cells assessed as inhibition of viral plaque formation at 250 uM; format: functional, cell-based; conditions: strain Oka vaccine
CCRF-CEM = assay: Cytotoxicity against human CEM cells 3 days by coulter counting; format: functional; conditions: 72 h
How it was run: (§1)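 Cells were suspended at 300,000–500,000 cells/mL and added 1:1 to compound dilutions. Incubation was at 37 °C, 2 days for L1210 and 3 days for CEM, HeLa and HEL. Cells were counted with a Coulter counter. CC50 is the concentration inhibiting cell proliferation by 50%.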

[3] = system: Vesicular stomatitis virus; assay: Antiviral activity against Vesicular stomatitis virus infected in human Hela cells assessed as inhibition of viral plaque formation at 250 uM; format: functional, organism-based
Felid alphaherpesvirus 1 = assay: Antiviral activity against Felid herpesvirus 1 infected in CrFK cells assessed as inhibition of viral plaque formation at 250 uM; format: functional, organism-based
How it was run: (§2)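 Confluent host cell monolayers were inoculated with 100 CCID50 of virus in the presence of test compound at serial dilutions (250, 50, 10, … μM). Viral cytopathicity was scored once it reached completion in untreated virus-infected controls.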

Sindbis virus = assay: Antiviral activity against Sindbis virus infected in african green monkey Vero cells assessed as inhibition of viral plaque formation at 250 uM; format: functional, organism-based; how it was run: as §2
Human alphaherpesvirus 1 [4] = assay: Antiviral activity against Herpes simplex virus 1 KOS infected in human HEL cells assessed as inhibition of viral plaque formation at 250 uM; format: functional, organism-based; how it was run: as §2
Human betaherpesvirus 5 [5] = assay: Antiviral activity against Human cytomegalovirus AD169 infected in human HEL cells assessed as inhibition of viral plaque formation at 250 uM; format: functional, organism-based
Coxsackievirus B4 [6] = assay: Antiviral activity against Coxsackievirus B4 infected in african green monkey Vero cells assessed as inhibition of viral plaque formation at 250 uM; format: functional, organism-based; how it was run: as §2
HEL = assay: Cytotoxicity against human HEL cells 3 days by coulter counting; format: functional; conditions: 72 h; how it was run: as §1
Vaccinia virus = assay: Antiviral activity against Vaccinia virus infected in human HEL cells assessed as inhibition of viral plaque formation at 250 uM; format: functional, organism-based; conditions: Orthopoxvirus vaccinia; how it was run: as §2
[7] = system: Respiratory syncytial virus; assay: Antiviral activity against Respiratory syncytial virus infected in human HeLa cells assessed as inhibition of viral plaque formation at 250 uM; format: functional, organism-based; how it was run: as §2
Human alphaherpesvirus 2 = assay: Antiviral activity against Herpes simplex virus 2 G infected in human HEL cells assessed as inhibition of viral plaque formation at 250 uM; format: functional, organism-based; conditions: strain G
[8] = system: Human immunodeficiency virus 2; assay: Antiviral activity against Human immunodeficiency virus 2 infected in human CEM cells assessed as inhibition of virus-induced giant cell formation after 4 days by microscopic analysis; format: functional, organism-based; conditions: CCRF-CEM
How it was run: (§3)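 CEM cells at about 3 × 10⁵ cells/cm³ were infected with 100 CCID50/mL of HIV-1(IIIB) or HIV-2(ROD), then seeded into wells holding test compound dilutions. After 4 days at 37 °C, virus-induced giant cell formation was scored microscopically.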

HeLa = assay: Cytotoxicity against human HeLa cells 3 days by coulter counting; format: functional; conditions: 72 h; how it was run: as §1
[9] = system: Mammalian orthoreovirus 1; assay: Antiviral activity against Reovirus-1 infected in african green monkey Vero cells assessed as inhibition of viral plaque formation at 250 uM; format: functional, organism-based; how it was run: as §2
Human respirovirus 3 = assay: Antiviral activity against Parainfluenza-3 virus infected in african green monkey Vero cells assessed as inhibition of viral plaque formation at 250 uM; format: functional, organism-based; how it was run: as §2
[10] = system: Vesicular stomatitis virus; assay: Antiviral activity against Vesicular stomatitis virus infected in human HEL cells assessed as inhibition of viral plaque formation at 250 uM; format: functional, organism-based; how it was run: as §2
Punta Toro virus = assay: Antiviral activity against Punta Toro virus infected in african green monkey Vero cells assessed as inhibition of viral plaque formation at 250 uM; format: functional, organism-based
L1210 = assay: Cytotoxicity against mouse L1210 cells 2 days by coulter counting; format: functional; conditions: L1210, 48 h; how it was run: as §1
[11] = system: Human immunodeficiency virus 1; assay: Antiviral activity against Human immunodeficiency virus 1 infected in human CEM cells assessed as inhibition of virus-induced giant cell formation after 4 days by microscopic analysis; format: functional, organism-based; conditions: CCRF-CEM; how it was run: as §3
Human alphaherpesvirus 3 [12] = assay: Antiviral activity against thymidine kinase-deficient Varicella Zoster virus 07/1 infected in human HEL cells assessed as inhibition of viral plaque formation at 250 uM; format: functional, organism-based
Feline coronavirus = assay: Antiviral activity against Feline coronavirus infected in CrFK cells assessed as inhibition of viral plaque formation at 250 uM; format: functional, organism-based; how it was run: as §2
Human betaherpesvirus 5 [13] = assay: Antiviral activity against Human cytomegalovirus Davis infected in human HEL cells assessed as inhibition of viral plaque formation at 250 uM; format: functional, organism-based
Coxsackievirus B4 [14] = assay: Antiviral activity against Coxsackievirus B4 infected in human HeLa cells assessed as inhibition of viral plaque formation at 250 uM; format: functional, organism-based; how it was run: as §2

| SMILES | Activity (Human alphaherpesvirus 1 [1]) | Activity (Human alphaherpesvirus 3 [2]) | Activity [3] | Activity (Felid alphaherpesvirus 1) | Activity (Sindbis virus) | Activity (Human alphaherpesvirus 1 [4]) | Activity (Human betaherpesvirus 5 [5]) | Activity (Coxsackievirus B4 [6]) | Activity (Vaccinia virus) | Activity [7] | Activity (Human alphaherpesvirus 2) | Activity [8] | Activity [9] | Activity (Human respirovirus 3) | Activity [10] | Activity (Punta Toro virus) | Activity [11] | Activity (Human alphaherpesvirus 3 [12]) | Activity (Feline coronavirus) | Activity (Human betaherpesvirus 5 [13]) | also measured |
| --- | --- | --- | --- | --- | --- | --- | --- | --- | --- | --- | --- | --- | --- | --- | --- | --- | --- | --- | --- | --- | --- |
| CCOP(=O)(OCC)[C@@H]1C[C@@H](n2cc(-c3nccn3C)nn2)ON1C | inactive | inactive | inactive | inactive | inactive | inactive | inactive | inactive | inactive | inactive | inactive | inactive | inactive | inactive | inactive | inactive | inactive | inactive | inactive | inactive | CC50 (CCRF-CEM): > 250 µM; CC50 (HEL): > 100 µM; CC50 (HeLa): > 250 µM; CC50 (L1210): ≥ 250 µM; Activity (Coxsackievirus B4 [14]): inactive |
| CCOP(=O)(OCC)[C@@H]1C[C@H](n2cc(-c3nccn3C)nn2)ON1C | inactive | inactive | inactive | inactive | inactive | inactive | inactive | inactive | inactive | inactive | inactive | inactive | inactive | inactive | inactive | inactive | inactive | inactive | inactive | inactive | CC50 (CCRF-CEM): > 250 µM; CC50 (HEL): > 100 µM; CC50 (HeLa): > 250 µM; CC50 (L1210): ≥ 250 µM; Activity (Coxsackievirus B4 [14]): inactive |
| CCOC(=O)C1=C[C@@H](OC(CC)CC)[C@H](NC(C)=O)[C@@H](N)C1 | inactive | inactive | inactive | inactive | inactive | inactive | inactive | inactive | inactive | inactive | inactive | inactive | inactive | inactive | inactive | inactive | inactive | inactive | inactive | inactive | Activity (Coxsackievirus B4 [14]): inactive |
| NC(=O)c1ncn([C@@H]2O[C@H](CO)[C@@H](O)[C@H]2O)n1 | inactive | inactive | inactive | inactive | inactive | inactive | inactive | inactive | inactive | inactive | inactive | inactive | inactive | inactive | inactive | inactive | inactive | inactive | inactive | inactive | Activity (Coxsackievirus B4 [14]): inactive |
| Nc1ccn(C[C@@H](CO)OCP(=O)(O)O)c(=O)n1 | inactive | inactive | inactive | inactive | inactive | inactive | inactive | inactive | inactive | inactive | inactive | inactive | inactive | inactive | inactive | inactive | inactive | inactive | inactive | inactive | Activity (Coxsackievirus B4 [14]): inactive |
| Nc1nc2c(ncn2COC(CO)CO)c(=O)[nH]1 | inactive | inactive | inactive | inactive | inactive | inactive | inactive | inactive | inactive | inactive | inactive | inactive | inactive | inactive | inactive | inactive | inactive | inactive | inactive | inactive | Activity (Coxsackievirus B4 [14]): inactive |
| Nc1nc2c(ncn2COCCO)c(=O)[nH]1 | inactive | inactive | inactive | inactive | inactive | inactive | inactive | inactive | inactive | inactive | inactive | inactive | inactive | inactive | inactive | inactive | inactive | inactive | inactive | inactive | Activity (Coxsackievirus B4 [14]): inactive |
| Nc1ncnc2c1ncn2C[C@H](O)CO | inactive | inactive | inactive | inactive | inactive | inactive | inactive | inactive | inactive | inactive | inactive | inactive | inactive | inactive | inactive | inactive | inactive | inactive | inactive | inactive | Activity (Coxsackievirus B4 [14]): inactive |
| O=c1[nH]c(=O)n([C@H]2C[C@H](O)[C@@H](CO)O2)cc1/C=C/Br | inactive | inactive | inactive | inactive | inactive | inactive | inactive | inactive | inactive | inactive | inactive | inactive | inactive | inactive | inactive | inactive | inactive | inactive | inactive | inactive | Activity (Coxsackievirus B4 [14]): inactive |
